This passage reports Potency and Plasma GH release results from ChEMBL document CHEMBL1123585, “Differential effects of N-terminal modifications on the biological potencies of growth hormone releasing factor analogues with varying chain lengths” (1987).

In assay [1] the target is T1, Growth hormone-releasing hormone receptor (Rattus norvegicus) (UniProt Q02644).
T1 sequence (whole entry): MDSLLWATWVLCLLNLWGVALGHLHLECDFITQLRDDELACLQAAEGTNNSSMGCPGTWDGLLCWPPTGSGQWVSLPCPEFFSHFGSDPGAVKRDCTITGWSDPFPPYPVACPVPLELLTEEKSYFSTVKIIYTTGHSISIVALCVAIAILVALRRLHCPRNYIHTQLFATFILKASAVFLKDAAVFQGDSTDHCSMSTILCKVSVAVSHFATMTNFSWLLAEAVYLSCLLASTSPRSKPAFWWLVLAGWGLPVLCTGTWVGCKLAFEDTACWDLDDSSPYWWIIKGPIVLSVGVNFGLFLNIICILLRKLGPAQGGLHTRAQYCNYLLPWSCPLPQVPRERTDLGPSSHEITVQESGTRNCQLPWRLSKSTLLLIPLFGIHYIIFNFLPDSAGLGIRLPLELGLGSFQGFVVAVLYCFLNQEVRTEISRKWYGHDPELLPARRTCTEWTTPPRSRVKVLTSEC
The assay is described as follows: Tested for the potency of growth hormone (GRF) on subcutaneous administration in anesthetized male Charles River rats. It is filed as functional, organism-based. The method in brief:
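Pentobarbital-anesthetized male rats (175-275 g), six to nine per group, received two subcutaneous doses of analogue or of reference GRF(1-29)NH2, in 0.5 mL, 30 min after anesthesia. Plasma GH measured by RIA 15 min later. Potency with 95% confidence limits calculated from a four-point assay design by the Pugsley method.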

Assay [2] is filed under the species Rattus norvegicus. Kind of assay: In vitro rat pituitary cell growth hormone response to the compound was obtained. It counts as functional, Pituitary gland cell.
Assay [3] has as its target T1, Growth hormone-releasing hormone receptor (Rattus norvegicus). The assay is described as follows: Effect on growth hormone release(GRF) was determined in nembutal-anesthetized rat, at dose of 100 ug/100 g body weight. It is filed as functional. The method in brief:
(§1)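 Male Charles River rats (175-275 g), anesthetized with sodium pentobarbital 6 mg/100 g body weight. Six to nine per group. Peptide or saline given subcutaneously in 0.5 mL, 30 min after anesthetic. Jugular vein blood taken 15 min post-injection. Plasma GH measured by radioimmunoassay and reported as ng/mL, mean ± SEM.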

Assay [4] has the same target. The assay is described as follows: Effect on growth hormone release(GRF) was determined in nembutal-anesthetized rat, at dose of 10 ug/100 g body weight. It counts as functional. An outline of the steps: as §1
For assay [5], the system named is Rattus norvegicus. The assay is described as follows: Effect on growth hormone release(GRF) was determined in nembutal-anesthetized rat, at dose of 50 ug/100 g body weight. It counts as functional, organism-based. An outline of the steps: as §1
For assay [6], the target named is T1, Growth hormone-releasing hormone receptor (Rattus norvegicus). Kind of assay: In vitro rat pituitary cell growth hormone response was obtained. It is filed as functional, cell-based. The conditions noted are these: Pituitary gland cell.
The subject of assay [7] is Rattus norvegicus. The assay is described as follows: Effect on growth hormone release(GRF) was determined in nembutal-anesthetized rat, at dose of 20 ug/100 g body weight. It is filed as functional, organism-based. An outline of the steps: as §1

Where “and” joins values, the source holds several entries; their conditions need not be identical. Equal entries are not always repeated. Some results are limits rather than exact numbers.

Regarding `CC[C@H](C)[C@H](NC(=O)[C@H](C)NC(=O)[C@H](CC(=O)O)NC(=O)[C@H](C)NC(=O)[C@H](Cc1ccc(O)cc1)NC(C)=O)C(=O)N[C@@H](Cc1ccccc1)C(=O)N[C@H](C(=O)N[C@@H](CC(N)=O)C(=O)N[C@@H](CO)C(=O)N[C@@H](Cc1ccc(O)cc1)C(=O)N[C@@H](CCCN=C(N)N)C(=O)N[C@@H](CCCCN)C(=O)N[C@H](C(=O)N[C@@H](CC(C)C)C(=O)NCC(=O)N[C@@H](CCC(N)=O)C(=O)N[C@@H](CC(C)C)C(=O)N[C@@H](CO)C(=O)N[C@@H](C)C(=O)N[C@@H](CCCN=C(N)N)C(=O)N[C@@H](CCCCN)C(=O)N[C@@H](CC(C)C)C(=O)N[C@@H](CC(C)C)C(=O)N[C@@H](CCC(N)=O)C(=O)N[C@@H](CC(=O)O)C(=O)N[C@H](C(=O)N[C@@H](CCSC)C(=O)N[C@@H](CO)C(=O)N[C@@H](CCCN=C(N)N)C(N)=O)[C@@H](C)CC)C(C)C)[C@@H](C)O`, the Potency in assay [1] was 1200%; in the assay filed under Rattus norvegicus [2] it was 240%.
Ac-HADAIFTNSYRKVLGQLSARKLLQ-NH2: the Plasma GH release in assay [3] stood at 719 ng/mL; in assay [4] it was 358 ng/mL. For the same molecule, in assay [1], the Potency was less than 5%.
On to `CC[C@H](C)[C@H](NC(=O)[C@H](C)NC(=O)[C@H](CC(=O)O)NC(=O)[C@H](C)NC(=O)[C@@H](N)Cc1ccc(O)cc1)C(=O)N[C@@H](Cc1ccccc1)C(=O)N[C@H](C(=O)N[C@H](CC(N)=O)C(=O)N[C@@H](CO)C(=O)N[C@@H](Cc1ccc(O)cc1)C(=O)N[C@@H](CCCN=C(N)N)C(=O)N[C@@H](CCCCN)C(=O)N[C@H](C(=O)N[C@@H](CC(C)C)C(=O)NCC(=O)N[C@@H](CCC(N)=O)C(=O)N[C@@H](CC(C)C)C(=O)N[C@@H](CO)C(=O)N[C@@H](C)C(=O)N[C@@H](CCCN=C(N)N)C(=O)N[C@@H](CCCCN)C(=O)N[C@@H](CC(C)C)C(=O)N[C@@H](CC(C)C)C(=O)N[C@@H](CCC(N)=O)C(=O)N[C@@H](CC(=O)O)C(=O)N[C@H](C(=O)N[C@@H](CC(C)C)C(N)=O)[C@@H](C)CC)C(C)C)[C@@H](C)O`, for which the Plasma GH release was 2370 ng/mL in the assay with Rattus norvegicus [5] and 1550 ng/mL in the assay with Rattus norvegicus [7]. Moreover, the Potency is 25% in assay [6] and 53% in assay [1].
As to `CC[C@H](C)[C@H](NC(=O)[C@H](C)NC(=O)[C@H](CC(=O)O)NC(=O)[C@H](C)NC(=O)[C@@H](N)Cc1ccc(O)cc1)C(=O)N[C@@H](Cc1ccccc1)C(=O)N[C@H](C(=O)N[C@H](CC(N)=O)C(=O)N[C@@H](CO)C(=O)N[C@@H](Cc1ccc(O)cc1)C(=O)N[C@@H](CCCN=C(N)N)C(=O)N[C@@H](CCCCN)C(=O)N[C@H](C(=O)N[C@@H](CC(C)C)C(=O)NCC(=O)N[C@@H](CCC(N)=O)C(=O)N[C@@H](CC(C)C)C(=O)N[C@@H](CO)C(=O)N[C@@H](C)C(=O)N[C@@H](CCCN=C(N)N)C(=O)N[C@@H](CCCCN)C(=O)N[C@@H](CC(C)C)C(=O)N[C@@H](CC(C)C)C(=O)N[C@@H](CCC(N)=O)C(=O)N[C@@H](CC(=O)O)C(=O)N[C@H](C(=O)N[C@@H](CCSC)C(=O)N[C@@H](CO)C(=O)N[C@@H](CCCN=C(N)N)C(N)=O)[C@@H](C)CC)C(C)C)[C@@H](C)O`, in assay [1], the Potency came out at 220%.
On to `CC[C@H](C)[C@H](NC(=O)[C@H](C)NC(=O)[C@@H](CC(=O)O)NC(=O)[C@@H](C)NC(=O)[C@@H](N)Cc1ccc(O)cc1)C(=O)N[C@@H](Cc1ccccc1)C(=O)N[C@H](C(=O)N[C@H](CC(N)=O)C(=O)N[C@@H](CO)C(=O)N[C@@H](Cc1ccc(O)cc1)C(=O)N[C@@H](CCCN=C(N)N)C(=O)N[C@@H](CCCCN)C(=O)N[C@H](C(=O)N[C@@H](CC(C)C)C(=O)NCC(=O)N[C@@H](CCC(N)=O)C(=O)N[C@@H](CC(C)C)C(=O)N[C@@H](CO)C(=O)N[C@@H](C)C(=O)N[C@@H](CCCN=C(N)N)C(=O)N[C@@H](CCCCN)C(=O)N[C@@H](CC(C)C)C(N)=O)C(C)C)[C@@H](C)O`, for which the Plasma GH release in assay [3] stood at 340 ng/mL; in assay [4], 314 ng/mL. The Potency in assay [1] is less than 5%.
Take Ac-YADAIFTNSYRKVLGQLSARKLLQ-NH2: the Plasma GH release is 664 ng/mL in assay [3] and 396 ng/mL in assay [4]. The Potency in assay [1] is less than 5%.
Ac-YADAIFTNSYRKVLGQLSARKLLQDIL-NH2: the Plasma GH release with Rattus norvegicus [5] stood at 2730 ng/mL; in the assay on Rattus norvegicus [7], 1270 ng/mL. In assay [1], this molecule returned a Potency of 54%.
Take `CC[C@H](C)[C@H](NC(=O)C(CC(=O)O)NC(=O)[C@H](CCC(N)=O)NC(=O)[C@H](CC(C)C)NC(=O)[C@H](CC(C)C)NC(=O)[C@H](CCCCN)NC(=O)[C@H](CCCN=C(N)N)NC(=O)[C@H](C)NC(=O)[C@H](CO)NC(=O)[C@H](CC(C)C)NC(=O)[C@H](CCC(N)=O)NC(=O)CNC(=O)[C@H](CC(C)C)NC(=O)[C@@H](NC(=O)[C@H](CCCCN)NC(=O)[C@H](CCCN=C(N)N)NC(=O)[C@H](Cc1ccc(O)cc1)NC(=O)[C@H](CO)NC(=O)[C@H](CC(N)=O)NC(=O)[C@@H](NC(=O)[C@H](Cc1ccccc1)NC(=O)[C@@H](NC(=O)[C@H](C)NC(=O)C(CC(=O)O)NC(=O)[C@@H](C)NC(=O)[C@@H](N)Cc1ccc(O)cc1)[C@@H](C)CC)[C@@H](C)O)C(C)C)C(=O)N[C@@H](CCSC)C(=O)N[C@@H](CO)C(=O)N[C@@H](CCCN=C(N)N)C(N)=O` (stereo in doubt): the Potency amounted to 670% in assay [1] and 150% in the assay listed under Rattus norvegicus [2].
Regarding `CC[C@H](C)[C@H](NC(=O)[C@H](C)NC(=O)[C@H](CC(=O)O)NC(=O)[C@H](C)NC(=O)[C@@H](N)Cc1ccc(O)cc1)C(=O)N[C@@H](Cc1ccccc1)C(=O)N[C@H](C(=O)N[C@@H](CC(N)=O)C(=O)N[C@@H](CO)C(=O)N[C@@H](Cc1ccc(O)cc1)C(=O)N[C@@H](CCCN=C(N)N)C(=O)N[C@@H](CCCCN)C(=O)N[C@H](C(=O)N[C@@H](CC(C)C)C(=O)NCC(=O)N[C@@H](CCC(N)=O)C(=O)N[C@@H](CC(C)C)C(=O)N[C@@H](CO)C(=O)N[C@@H](C)C(=O)N[C@@H](CCCN=C(N)N)C(=O)N[C@@H](CCCCN)C(=O)N[C@@H](CC(C)C)C(=O)N[C@@H](CC(C)C)C(=O)N[C@@H](CCC(N)=O)C(N)=O)C(C)C)[C@@H](C)O`, the Potency in assay [6] was 0.008%; in assay [1] it was less than 1%.
Molecule `CC[C@H](C)[C@H](NC(=O)[C@H](C)NC(=O)[C@H](CC(=O)O)NC(=O)[C@@H](C)NC(=O)[C@@H](N)Cc1ccc(O)cc1)C(=O)N[C@@H](Cc1ccccc1)C(=O)N[C@H](C(=O)N[C@H](CC(N)=O)C(=O)N[C@@H](CO)C(=O)N[C@@H](Cc1ccc(O)cc1)C(=O)N[C@@H](CCCN=C(N)N)C(=O)N[C@@H](CCCCN)C(=O)N[C@H](C(=O)N[C@@H](CC(C)C)C(=O)NCC(=O)N[C@@H](CCC(N)=O)C(=O)N[C@@H](CC(C)C)C(=O)N[C@@H](CO)C(=O)N[C@@H](C)C(=O)N[C@@H](CCCN=C(N)N)C(=O)N[C@@H](CCCCN)C(=O)N[C@@H](CC(C)C)C(N)=O)C(C)C)[C@@H](C)O` registered a Potency in assay [1] of less than 5%. Moreover, the Plasma GH release in assay [4] is 417 ng/mL and 305 ng/mL.
Take `CC[C@H](C)[C@H](NC(=O)[C@H](C)NC(=O)[C@H](CC(=O)O)NC(=O)[C@@H](C)N(C)C(=O)[C@@H](N)Cc1ccc(O)cc1)C(=O)N[C@@H](Cc1ccccc1)C(=O)N[C@H](C(=O)N[C@H](CC(N)=O)C(=O)N[C@@H](CO)C(=O)N[C@@H](Cc1ccc(O)cc1)C(=O)N[C@@H](CCCN=C(N)N)C(=O)N[C@@H](CCCCN)C(=O)N[C@H](C(=O)N[C@@H](CC(C)C)C(=O)NCC(=O)N[C@@H](CCC(N)=O)C(=O)N[C@@H](CC(C)C)C(=O)N[C@@H](CO)C(=O)N[C@@H](C)C(=O)N[C@@H](CCCN=C(N)N)C(=O)N[C@@H](CCCCN)C(=O)N[C@@H](CC(C)C)C(N)=O)C(C)C)[C@@H](C)O`: the Plasma GH release in assay [3] stood at 385 ng/mL; in assay [4] it was 512 ng/mL. The Potency in assay [1] was less than 5%.
Consider `CC[C@H](C)[C@H](NC(=O)[C@H](C)NC(=O)[C@@H](CC(=O)O)NC(=O)[C@H](C)NC(=O)[C@@H](N)Cc1ccc(O)cc1)C(=O)N[C@@H](Cc1ccccc1)C(=O)N[C@H](C(=O)N[C@H](CC(N)=O)C(=O)N[C@@H](CO)C(=O)N[C@@H](Cc1ccc(O)cc1)C(=O)N[C@@H](CCCN=C(N)N)C(=O)N[C@@H](CCCCN)C(=O)N[C@H](C(=O)N[C@@H](CC(C)C)C(=O)NCC(=O)N[C@@H](CCC(N)=O)C(=O)N[C@@H](CC(C)C)C(=O)N[C@@H](CO)C(=O)N[C@@H](C)C(=O)N[C@@H](CCCN=C(N)N)C(=O)N[C@@H](CCCCN)C(=O)N[C@@H](CC(C)C)C(N)=O)C(C)C)[C@@H](C)O`, for which the Plasma GH release was found to be 401 ng/mL in assay [3] and 498 ng/mL in assay [4]. Further, the Potency in assay [1] was less than 5%.
